Source: ChEMBL document CHEMBL5370638
The source made the active and inactive calls. The rule behind the calls is not given here. Numbered stars: 1 amine (or outer) side, 2 acyl side, 3 side chain; on linkers, the order of the positions; unused ones are H or OH. Bridge positions count the residues as written; N and C are the ends. Square brackets hold non-standard residues; d marks the D form. Peptide text beside a SMILES is read from it. AMPB(E) = O=C(c1ccc(/N=N/c2ccc(CN[*:1])cc2)cc1)[*:2]; X3 = O=C(c1ccccc1/N=N\c1ccccc1C(=O)[*:2])[*:1]; X4 = O=C(c1ccccc1/N=N/c1ccccc1C(=O)[*:2])[*:1]; Dap = NC[C@H](N)C(=O)O

Legend:
Format in all cases: functional, cell-based
[1] = target: T1, Vasopressin V1b receptor (Homo sapiens) (UniProt P47901); assay: Activation of human C-terminal GFP-tagged V1b receptor in HEK293 cells assessed as CREB phosphorylation at 1 nM incubated for 60 mins by immunostaining analysis
T1 sequence (whole entry): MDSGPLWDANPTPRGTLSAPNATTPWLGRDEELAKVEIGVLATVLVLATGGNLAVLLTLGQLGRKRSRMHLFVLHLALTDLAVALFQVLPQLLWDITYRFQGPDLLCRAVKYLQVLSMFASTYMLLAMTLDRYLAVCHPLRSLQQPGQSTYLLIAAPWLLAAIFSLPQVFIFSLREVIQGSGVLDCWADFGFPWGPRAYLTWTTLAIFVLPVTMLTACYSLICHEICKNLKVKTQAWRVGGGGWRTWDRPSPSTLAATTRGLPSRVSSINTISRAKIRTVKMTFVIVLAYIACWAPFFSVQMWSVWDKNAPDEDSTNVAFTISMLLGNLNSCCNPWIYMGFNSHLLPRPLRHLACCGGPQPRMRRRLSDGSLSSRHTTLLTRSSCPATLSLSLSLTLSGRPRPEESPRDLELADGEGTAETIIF
In short: (§1)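 HEK293 cells stably expressing human V1bR with C-terminal GFP were plated overnight on poly-D-lysine coverslips and serum-starved for one day. Ligands in serum-free medium were applied for 60 min; the Z-form was diode-activated at 340 nm. Cells were fixed in 4% PFA, immunostained (anti-GFP, anti-pCREB, Hoechst) and imaged confocally. pCREB signal was normalized to medium-only controls; internalization was scored from GFP location.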

[2] = system: HEK293; assay: Induction of C-terminal GFP-tagged V1b receptor internalization in HEK293 cells at 1 nM incubated for 60 mins by fluorescence microscopy analysis; settings: Homo sapiens; in short: as §1
[3] = target: Vasopressin V1a receptor (Homo sapiens) (UniProt P37288); assay: Agonist activity at human V1a receptor transfected in HEK293 cells upto 10 uM incubated for 1 hr by IP-one HTRF assay
In short: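 Stable HEK293 lines expressing hOTR, hV1aR or hV1bR (10,000 cells/well, 48 h) were preincubated in stimulation buffer for 15 min, then given ligand for 1 h at 37 °C. Z-forms were pre-irradiated at 340 nm for 1 min.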

[4] = target: Vasopressin V1a receptor (Homo sapiens) (UniProt P37288); assay: Antagonist activity at human V1a receptor transfected in HEK293 cells at 10 uM relative to control; settings: filed as antagonist
In short: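 V1aR-expressing HEK293 cells received VP (1 nM final) premixed with test compound (10 or 100 μM), incubated for 1 h at 37 °C. IP1 accumulation was measured by HTRF (665/615 nm) and normalized to basal (0%) and maximal VP (100%). […] At least three independent experiments were run, each in triplicate.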

Sequence of Vasopressin V1a receptor (Homo sapiens) (P37288 whole entry, looked up): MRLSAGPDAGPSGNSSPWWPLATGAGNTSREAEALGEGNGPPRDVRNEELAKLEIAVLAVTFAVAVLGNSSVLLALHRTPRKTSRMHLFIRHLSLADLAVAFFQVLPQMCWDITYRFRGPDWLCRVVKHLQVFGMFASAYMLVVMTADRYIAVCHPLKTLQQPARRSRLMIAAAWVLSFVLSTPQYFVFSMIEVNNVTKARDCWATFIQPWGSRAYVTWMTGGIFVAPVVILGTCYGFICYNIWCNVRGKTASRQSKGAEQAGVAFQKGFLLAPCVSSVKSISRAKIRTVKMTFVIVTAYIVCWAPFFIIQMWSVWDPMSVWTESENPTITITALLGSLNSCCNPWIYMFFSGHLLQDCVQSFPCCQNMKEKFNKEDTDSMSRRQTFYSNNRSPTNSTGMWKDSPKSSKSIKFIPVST

| Activity [4] | SMILES | Activity [2] | Activity [3] | further results |
| --- | --- | --- | --- | --- |
| – | NC(=O)CC[C@@H]1NC(=O)[C@H](Cc2ccc(/N=N/c3ccccc3)cc2)NC(=O)[C@H](Cc2ccc(O)cc2)NC(=O)[C@@H](N)CSSC[C@@H](C(=O)N2CCC[C@H]2C(=O)N[C@@H](CCCN=C(N)N)C(=O)NCC(N)=O)NC(=O)[C@H](CC(N)=O)NC1=O | inactive | – | Activity [1]: inactive |
| – | NC(=O)CC[C@@H]1NC(=O)[C@H](Cc2ccc(/N=N\c3ccccc3)cc2)NC(=O)[C@H](Cc2ccc(O)cc2)NC(=O)[C@@H](N)CSSC[C@@H](C(=O)N2CCC[C@H]2C(=O)N[C@@H](CCCN=C(N)N)C(=O)NCC(N)=O)NC(=O)[C@H](CC(N)=O)NC1=O | Active | – | – |
| – | NC(=O)CC[C@@H]1NC(=O)[C@H](Cc2ccccc2)NC(=O)[C@H](Cc2ccc(O)cc2)NC(=O)[C@@H](N)CSSC[C@@H](C(=O)NCc2ccc(/N=N/c3ccc(C(=O)NCC(N)=O)cc3)cc2)NC(=O)[C@H](CC(N)=O)NC1=O (H-CYFQNC[AMPB(E)]G-NH2; disulfide 1-6) | – | inactive | – |
| – | NC(=O)CC[C@@H]1NC(=O)[C@H](Cc2ccccc2)NC(=O)[C@H](Cc2ccc(O)cc2)NC(=O)[C@@H](N)CSSC[C@@H](C(=O)NCc2ccc(/N=N/c3ccc(C(=O)N[C@@H](CCCN=C(N)N)C(=O)NCC(N)=O)cc3)cc2)NC(=O)[C@H](CC(N)=O)NC1=O (H-CYFQNC[AMPB(E)]RG-NH2; disulfide 1-6) | – | inactive | – |
| Active | NC(=O)CC[C@@H]1NC(=O)[C@H](Cc2ccccc2)NC(=O)[C@H](Cc2ccc(O)cc2)NC(=O)c2ccccc2/N=N\c2ccccc2C(=O)NC[C@@H](C(=O)N2CCC[C@H]2C(=O)N[C@@H](CCCN=C(N)N)C(=O)NCC(N)=O)NC(=O)[C@H](CC(N)=O)NC1=O (YFQN[Dap]PRG-NH2; linker N-5 via X3) | – | – | – |
| Active | NC(=O)CC[C@@H]1NC(=O)[C@H](Cc2ccccc2)NC(=O)[C@H](Cc2ccc(O)cc2)NC(=O)c2ccccc2/N=N/c2ccccc2C(=O)NC[C@@H](C(=O)N2CCC[C@H]2C(=O)N[C@@H](CCCN=C(N)N)C(=O)NCC(N)=O)NC(=O)[C@H](CC(N)=O)NC1=O (YFQN[Dap]PRG-NH2; linker N-5 via X4) | – | – | – |
